In assay [1] the target is Cyclin-dependent kinase 16 (Homo sapiens) (UniProt Q00536). The assay can be described thus: Inhibition of PCTAIRE1 in human SKCO1 cells at 1 uM after 4 hrs using biotin labeled SKLTDNLVALKEIR probe by mass-spectrometric analysis relative to control. The assay is classed as cell-based. Summed up: (§1)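 Live SK-CO-1 cells exposed to compound at 1 μM or DMSO for 4 h (KiNativ). Lysates then labeled with lysine-reactive ATP/ADP-biotin probe, and probe-labeled kinase peptides quantified by mass spectrometry. Percent inhibition of probe-dependent recovery calculated relative to DMSO-treated cells.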

Assay [2] has as its target Mitogen-activated protein kinase 3 (Homo sapiens) (UniProt P27361). The experiment in a line: Inhibition of Erk1 in human SKCO1 cells at 1 uM after 4 hrs using biotin labeled DLKPSNLLINTTCDLK probe by mass-spectrometric analysis relative to control. The assay is classed as cell-based.
In assay [3] the target is Serine/threonine-protein kinase Nek6 (Homo sapiens) (UniProt Q9HC98). The experiment in a line: Inhibition of NEK6 in human SKCO1 cells at 1 uM after 4 hrs using biotin labeled TVALKK probe by mass-spectrometric analysis relative to control. Format: cell-based.
The target of assay [4] is RAF proto-oncogene serine/threonine-protein kinase (Homo sapiens) (UniProt P04049). The assay can be described thus: Inhibition of RAF1 in human SKCO1 cells at 1 uM after 4 hrs using biotin labeled DMKSNNIFLHEGLTVK probe by mass-spectrometric analysis relative to control. Format: cell-based. Summed up:
as §1

Assay [5] deals with Mitogen-activated protein kinase kinase kinase kinase 5 (Homo sapiens) (UniProt Q9Y4K4). The experiment in a line: Inhibition of KHS1 in human SKCO1 cells at 1 uM after 4 hrs using biotin labeled NVHTGELAAVKIIK probe by mass-spectrometric analysis relative to control. Format: cell-based.
A further assay concerns NALM-6. The experiment in a line: Antiproliferative activity against human NALM6 cells harboring NARS A146T mutant at […] to […] nM after 72 hrs by CellTiter-Glo assay. The assay is classed as functional, cell-based.
Assay [6] deals with Ephrin type-B receptor 2 (Homo sapiens) (UniProt P29323). The assay can be described thus: Inhibition of EphB2 in human SKCO1 cells at 1 uM after 4 hrs using biotin labeled FLEDDTSDPTYTSALGGKIPIR probe by mass-spectrometric analysis relative to control. The assay is classed as cell-based.
For assay [7], the target named is Cyclin-dependent kinase 16 (Homo sapiens) (UniProt Q00536). The assay can be described thus: Inhibition of PCTAIRE1 in human SKCO1 cells at 1 uM after 4 hrs using biotin labeled DLKPQNLLINER probe by mass-spectrometric analysis relative to control. Format: cell-based. Summed up:
as §1

The target in assay [8] is Fibroblast growth factor receptor 1 (Homo sapiens) (UniProt P11362). The experiment in a line: Inhibition of FGFR1 in human SKCO1 cells at 1 uM after 4 hrs using biotin labeled VAVKMLK probe by mass-spectrometric analysis relative to control. Format: cell-based. The note with it: pooled result: one value given for 4 cell lines, strains, targets or settings.
Assay [9] has as its target T1, Non-receptor tyrosine-protein kinase TNK1 (Homo sapiens) (UniProt Q13470).
T1 sequence (whole entry): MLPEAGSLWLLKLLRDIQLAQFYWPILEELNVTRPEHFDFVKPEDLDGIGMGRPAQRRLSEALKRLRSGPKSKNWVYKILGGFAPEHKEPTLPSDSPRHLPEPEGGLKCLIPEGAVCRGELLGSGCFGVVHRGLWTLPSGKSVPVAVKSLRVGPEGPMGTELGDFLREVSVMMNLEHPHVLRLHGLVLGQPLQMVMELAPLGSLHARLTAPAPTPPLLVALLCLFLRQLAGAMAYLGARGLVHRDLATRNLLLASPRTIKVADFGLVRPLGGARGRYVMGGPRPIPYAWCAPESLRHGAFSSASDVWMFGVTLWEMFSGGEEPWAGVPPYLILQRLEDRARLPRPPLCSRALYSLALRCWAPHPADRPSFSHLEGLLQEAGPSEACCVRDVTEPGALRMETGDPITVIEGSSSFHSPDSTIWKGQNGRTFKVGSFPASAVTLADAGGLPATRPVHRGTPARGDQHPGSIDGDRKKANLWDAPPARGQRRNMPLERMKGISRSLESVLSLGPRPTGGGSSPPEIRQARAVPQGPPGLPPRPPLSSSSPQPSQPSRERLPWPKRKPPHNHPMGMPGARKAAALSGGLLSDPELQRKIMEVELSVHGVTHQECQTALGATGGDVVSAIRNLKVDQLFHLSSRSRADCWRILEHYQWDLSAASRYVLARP
The assay can be described thus: Inhibition of TNK1 in human SKCO1 cells at 1 uM after 4 hrs using biotin labeled SVPVAVKSLR probe by mass-spectrometric analysis relative to control. Format: cell-based. In outline:
as §1

Assay [10] concerns the target Tyrosine-protein kinase Lck (Homo sapiens) (UniProt P06239). The assay can be described thus: Inhibition of LCK in human SKCO1 cells at 1 uM after 4 hrs using biotin labeled EGAKFPIKWTAPEAINYGTFTIK probe by mass-spectrometric analysis relative to control. The assay is classed as cell-based.
The target of assay [11] is T2, Dual specificity mitogen-activated protein kinase kinase 5 (Homo sapiens) (UniProt Q13163).
T2 sequence (whole entry): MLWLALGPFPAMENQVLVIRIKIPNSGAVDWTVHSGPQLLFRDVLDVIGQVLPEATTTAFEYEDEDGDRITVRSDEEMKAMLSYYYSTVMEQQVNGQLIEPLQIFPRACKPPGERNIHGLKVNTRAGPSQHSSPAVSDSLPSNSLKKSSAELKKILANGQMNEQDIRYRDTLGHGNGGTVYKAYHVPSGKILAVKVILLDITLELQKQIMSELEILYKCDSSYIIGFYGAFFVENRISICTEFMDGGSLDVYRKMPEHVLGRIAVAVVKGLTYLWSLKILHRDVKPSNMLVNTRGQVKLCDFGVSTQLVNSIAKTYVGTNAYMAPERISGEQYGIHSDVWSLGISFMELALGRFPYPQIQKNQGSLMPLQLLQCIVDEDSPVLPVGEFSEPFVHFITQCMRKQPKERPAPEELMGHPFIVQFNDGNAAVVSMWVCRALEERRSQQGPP
The assay can be described thus: Inhibition of MAP2K5 in human SKCO1 cells at 1 uM after 4 hrs using biotin labeled DVKPSNMLVNTR probe by mass-spectrometric analysis relative to control. Format: cell-based.

In assay [12] the target is Serine/threonine-protein kinase/endoribonuclease IRE2 (Homo sapiens) (UniProt Q76MJ5). The experiment in a line: Inhibition of IRE2 in human SKCO1 cells at 1 uM after 4 hrs using biotin labeled DLKPGNILITGPDSQGLGR probe by mass-spectrometric analysis relative to control. The assay is classed as cell-based.
Assay [13] deals with Wee1-like protein kinase (Homo sapiens) (UniProt P30291). The experiment in a line: Inhibition of Wee1 in human SKCO1 cells at 1 uM after 4 hrs using biotin labeled YIHSMSLVHMDIKPSNIFISR probe by mass-spectrometric analysis relative to control. Format: cell-based. Summed up: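 Live SK-CO-1 cells treated 4 h at 1 μM (DMSO control); cells lysed and lysates labeled with lysine-reactive ATP/ADP-biotin probe (KiNativ); probe-labeled kinase peptides quantified by mass spectrometry; inhibition expressed as percent reduction in probe-dependent recovery versus DMSO-treated cells.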

The source made the active and inactive calls. No cut-off for these calls is given here.

Sequence of RAF proto-oncogene serine/threonine-protein kinase (Homo sapiens) (P04049 whole entry): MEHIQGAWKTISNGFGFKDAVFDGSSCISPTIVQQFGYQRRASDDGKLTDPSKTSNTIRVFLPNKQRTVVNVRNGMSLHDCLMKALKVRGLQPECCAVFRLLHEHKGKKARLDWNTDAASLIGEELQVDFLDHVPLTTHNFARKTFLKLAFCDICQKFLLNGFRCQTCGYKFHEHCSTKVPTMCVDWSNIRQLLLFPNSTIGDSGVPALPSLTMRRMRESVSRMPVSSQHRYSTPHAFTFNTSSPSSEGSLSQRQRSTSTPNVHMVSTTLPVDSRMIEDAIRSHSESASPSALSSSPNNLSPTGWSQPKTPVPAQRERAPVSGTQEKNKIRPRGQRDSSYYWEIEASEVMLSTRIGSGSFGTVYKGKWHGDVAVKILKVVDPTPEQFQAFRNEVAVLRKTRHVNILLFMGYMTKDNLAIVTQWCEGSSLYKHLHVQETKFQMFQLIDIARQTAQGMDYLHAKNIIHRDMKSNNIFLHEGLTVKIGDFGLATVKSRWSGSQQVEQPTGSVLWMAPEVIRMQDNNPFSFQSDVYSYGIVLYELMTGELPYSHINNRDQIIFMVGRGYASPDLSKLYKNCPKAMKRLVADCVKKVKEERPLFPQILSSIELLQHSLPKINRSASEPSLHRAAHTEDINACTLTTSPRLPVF
Sequence of Fibroblast growth factor receptor 1 (Homo sapiens) (P11362 22-822 limits assumed): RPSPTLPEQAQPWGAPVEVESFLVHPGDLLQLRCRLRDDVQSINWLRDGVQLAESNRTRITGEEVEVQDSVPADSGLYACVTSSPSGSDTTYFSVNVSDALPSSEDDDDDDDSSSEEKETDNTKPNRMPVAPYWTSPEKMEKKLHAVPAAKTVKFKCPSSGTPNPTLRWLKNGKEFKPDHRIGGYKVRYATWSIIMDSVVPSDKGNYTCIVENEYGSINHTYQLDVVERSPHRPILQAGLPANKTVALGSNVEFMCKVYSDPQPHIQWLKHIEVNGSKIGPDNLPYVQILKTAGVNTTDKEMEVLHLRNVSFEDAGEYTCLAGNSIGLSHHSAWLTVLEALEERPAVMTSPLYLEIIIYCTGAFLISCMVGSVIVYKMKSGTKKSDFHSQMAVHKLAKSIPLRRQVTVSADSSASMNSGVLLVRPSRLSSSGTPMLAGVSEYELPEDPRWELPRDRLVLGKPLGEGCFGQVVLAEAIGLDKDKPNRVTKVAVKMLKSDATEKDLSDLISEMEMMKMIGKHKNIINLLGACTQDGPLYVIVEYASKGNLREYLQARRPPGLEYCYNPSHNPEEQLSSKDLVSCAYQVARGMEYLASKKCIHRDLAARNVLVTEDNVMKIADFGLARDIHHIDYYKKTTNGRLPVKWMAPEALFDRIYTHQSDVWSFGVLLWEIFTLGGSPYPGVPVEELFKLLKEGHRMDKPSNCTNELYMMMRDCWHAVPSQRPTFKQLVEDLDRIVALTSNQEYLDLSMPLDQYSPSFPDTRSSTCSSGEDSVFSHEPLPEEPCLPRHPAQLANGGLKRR
Sequence of Cyclin-dependent kinase 16 (Homo sapiens) (Q00536 whole entry): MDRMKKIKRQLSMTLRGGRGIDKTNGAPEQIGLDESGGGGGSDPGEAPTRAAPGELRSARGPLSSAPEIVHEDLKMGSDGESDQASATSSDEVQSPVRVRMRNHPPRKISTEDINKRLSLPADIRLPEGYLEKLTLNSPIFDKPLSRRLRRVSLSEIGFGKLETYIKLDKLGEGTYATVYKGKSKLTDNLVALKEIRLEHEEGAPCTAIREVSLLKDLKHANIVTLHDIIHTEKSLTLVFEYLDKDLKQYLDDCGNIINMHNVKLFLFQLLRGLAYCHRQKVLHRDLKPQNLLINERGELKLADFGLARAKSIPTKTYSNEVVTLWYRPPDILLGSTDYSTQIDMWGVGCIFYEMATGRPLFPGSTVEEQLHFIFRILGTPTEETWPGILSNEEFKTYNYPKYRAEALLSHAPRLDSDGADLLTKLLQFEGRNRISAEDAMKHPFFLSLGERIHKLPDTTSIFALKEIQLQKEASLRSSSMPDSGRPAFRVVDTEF
Sequence of Serine/threonine-protein kinase Nek6 (Homo sapiens) (Q9HC98 whole entry): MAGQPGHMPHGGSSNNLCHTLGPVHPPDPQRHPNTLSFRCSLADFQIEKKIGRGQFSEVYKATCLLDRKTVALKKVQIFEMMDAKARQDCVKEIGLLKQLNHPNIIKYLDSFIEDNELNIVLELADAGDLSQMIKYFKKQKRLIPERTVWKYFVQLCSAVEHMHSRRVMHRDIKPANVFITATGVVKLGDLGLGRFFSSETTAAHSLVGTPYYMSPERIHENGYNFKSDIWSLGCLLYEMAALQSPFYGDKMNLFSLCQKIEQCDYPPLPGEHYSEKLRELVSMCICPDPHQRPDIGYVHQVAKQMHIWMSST
Sequence of Ephrin type-B receptor 2 (Homo sapiens) (P29323 whole entry): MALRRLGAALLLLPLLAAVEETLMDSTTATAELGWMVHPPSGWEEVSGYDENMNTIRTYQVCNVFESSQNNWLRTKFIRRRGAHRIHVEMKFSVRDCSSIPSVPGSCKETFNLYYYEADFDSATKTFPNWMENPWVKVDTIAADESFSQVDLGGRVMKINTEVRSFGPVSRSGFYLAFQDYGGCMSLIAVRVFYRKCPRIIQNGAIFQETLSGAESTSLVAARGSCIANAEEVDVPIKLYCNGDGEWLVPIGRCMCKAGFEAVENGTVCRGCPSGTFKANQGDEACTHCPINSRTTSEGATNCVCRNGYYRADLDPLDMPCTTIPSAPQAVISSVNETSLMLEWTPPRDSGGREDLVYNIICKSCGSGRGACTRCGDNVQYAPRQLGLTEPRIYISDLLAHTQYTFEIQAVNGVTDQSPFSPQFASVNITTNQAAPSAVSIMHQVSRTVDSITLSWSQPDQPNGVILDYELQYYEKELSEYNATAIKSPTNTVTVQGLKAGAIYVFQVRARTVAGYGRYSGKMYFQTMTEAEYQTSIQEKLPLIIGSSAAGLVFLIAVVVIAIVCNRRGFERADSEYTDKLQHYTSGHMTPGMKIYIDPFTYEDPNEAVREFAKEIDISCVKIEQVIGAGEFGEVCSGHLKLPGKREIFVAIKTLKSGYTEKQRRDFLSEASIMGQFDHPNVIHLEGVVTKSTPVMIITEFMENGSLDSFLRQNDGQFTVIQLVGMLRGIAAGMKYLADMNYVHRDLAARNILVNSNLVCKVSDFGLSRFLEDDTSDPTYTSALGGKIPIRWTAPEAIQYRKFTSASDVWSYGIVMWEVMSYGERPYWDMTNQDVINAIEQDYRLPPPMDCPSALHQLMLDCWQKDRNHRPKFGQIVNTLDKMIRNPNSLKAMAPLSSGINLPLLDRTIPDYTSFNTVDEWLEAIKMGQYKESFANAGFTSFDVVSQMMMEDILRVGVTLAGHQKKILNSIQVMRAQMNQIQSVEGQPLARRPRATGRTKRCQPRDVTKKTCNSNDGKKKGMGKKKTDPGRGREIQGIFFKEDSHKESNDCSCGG
Sequence of Mitogen-activated protein kinase kinase kinase kinase 5 (Homo sapiens) (Q9Y4K4 whole entry, looked up): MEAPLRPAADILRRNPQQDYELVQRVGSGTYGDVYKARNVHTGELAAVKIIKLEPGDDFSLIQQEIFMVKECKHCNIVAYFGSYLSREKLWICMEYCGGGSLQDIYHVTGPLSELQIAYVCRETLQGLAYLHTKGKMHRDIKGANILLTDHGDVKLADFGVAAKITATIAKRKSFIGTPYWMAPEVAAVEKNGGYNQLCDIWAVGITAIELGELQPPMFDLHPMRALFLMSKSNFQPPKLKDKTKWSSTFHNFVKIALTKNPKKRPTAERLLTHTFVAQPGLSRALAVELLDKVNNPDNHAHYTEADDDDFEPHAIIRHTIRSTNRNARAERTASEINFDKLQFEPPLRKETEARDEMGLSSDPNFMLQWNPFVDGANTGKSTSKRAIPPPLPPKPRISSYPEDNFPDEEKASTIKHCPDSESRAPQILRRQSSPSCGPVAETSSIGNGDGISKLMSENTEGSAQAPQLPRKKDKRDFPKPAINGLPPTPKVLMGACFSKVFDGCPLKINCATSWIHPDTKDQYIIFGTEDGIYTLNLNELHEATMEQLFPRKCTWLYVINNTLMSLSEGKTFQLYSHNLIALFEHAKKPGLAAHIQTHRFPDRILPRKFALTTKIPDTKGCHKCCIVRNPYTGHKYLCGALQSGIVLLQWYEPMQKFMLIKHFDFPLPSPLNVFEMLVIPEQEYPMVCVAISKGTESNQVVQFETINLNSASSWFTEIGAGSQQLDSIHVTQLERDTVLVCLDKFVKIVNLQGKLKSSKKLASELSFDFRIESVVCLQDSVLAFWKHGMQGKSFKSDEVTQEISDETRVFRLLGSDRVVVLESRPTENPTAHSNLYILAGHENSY
Sequence of Tyrosine-protein kinase Lck (Homo sapiens) (P06239 2-509 limits assumed): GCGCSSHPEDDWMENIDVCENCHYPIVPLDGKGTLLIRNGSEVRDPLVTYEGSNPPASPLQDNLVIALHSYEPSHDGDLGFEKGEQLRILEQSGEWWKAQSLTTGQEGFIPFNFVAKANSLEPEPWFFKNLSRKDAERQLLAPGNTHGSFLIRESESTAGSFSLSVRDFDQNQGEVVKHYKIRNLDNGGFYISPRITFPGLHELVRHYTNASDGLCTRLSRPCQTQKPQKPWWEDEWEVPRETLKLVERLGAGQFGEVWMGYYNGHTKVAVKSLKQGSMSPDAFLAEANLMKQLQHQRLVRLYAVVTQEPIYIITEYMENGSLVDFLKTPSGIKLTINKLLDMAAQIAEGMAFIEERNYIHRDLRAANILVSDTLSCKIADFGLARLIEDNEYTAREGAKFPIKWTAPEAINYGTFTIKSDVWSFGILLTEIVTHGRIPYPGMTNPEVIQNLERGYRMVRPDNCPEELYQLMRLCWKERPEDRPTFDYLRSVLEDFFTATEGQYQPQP
Sequence of Mitogen-activated protein kinase 3 (Homo sapiens) (P27361 whole entry): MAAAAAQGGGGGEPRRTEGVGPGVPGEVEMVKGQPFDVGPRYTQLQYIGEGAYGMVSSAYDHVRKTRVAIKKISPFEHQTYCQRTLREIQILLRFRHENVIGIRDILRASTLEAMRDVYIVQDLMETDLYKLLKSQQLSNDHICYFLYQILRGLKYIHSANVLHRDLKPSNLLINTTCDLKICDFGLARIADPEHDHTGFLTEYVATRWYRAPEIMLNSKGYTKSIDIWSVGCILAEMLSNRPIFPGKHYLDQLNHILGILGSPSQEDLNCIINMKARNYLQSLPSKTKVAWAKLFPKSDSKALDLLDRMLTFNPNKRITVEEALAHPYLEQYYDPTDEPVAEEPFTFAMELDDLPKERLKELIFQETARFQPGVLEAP

On to `C=CC(=O)Nc1ccccc1Oc1nc(Nc2cnn(CCOC)c2)ncc1Cl`, for which the inhibition in assay [1] was -5.2%; in assay [2], 42.7%; in [3] it was -9.9%; in assay [4] it was 6.3%; in assay [5], -4.6%; in assay [6], 13.7%. The inhibition in assay [7] was -5.9%; in assay [8], 7.6%; in [9] it was 48.3%; in [10], -2.7%. Further, the outcome in the assay with NALM-6 was inactive.

Take `C=CC(=O)Nc1ccccc1Nc1nc(Nc2ccc(N3CCN(C)CC3)cc2)ncc1Cl`: the inhibition was -8% in [1]; 38.1% in [11]; 6.9% in [12]; 5.2% in assay [2]; 65.6% in [4]; 14.8% in assay [5]. The inhibition in [13] is 79%; in assay [7], -3.2%; in assay [8], 33.7%; in assay [9] it was 98.3%; in [10], 0%. Also, the outcome in the assay on NALM-6 was inactive.

On to `COc1cc(O)c2c(c1)/C=C/C[C@H](O)[C@H](O)C(=O)/C=C\C[C@H](C)OC2=O`, for which the inhibition in assay [11] is 86.8%; in [12], 21.4%; in assay [3], -9.7%; in assay [4] it was 66.4%; in assay [13] it was 3%; in assay [6], 24.2%. Also, the results for the inhibition in assay [7], in assay [8] and in assay [9] were -6.3%, 18.4% and 13.9%, respectively.

The values above are taken from ChEMBL document CHEMBL4118021, “Studies of TAK1-centered polypharmacology with novel covalent TAK1 inhibitors” (Bioorg Med Chem, 2017).
